This note sets out measurements from ChEMBL document CHEMBL1123578, “Stereochemical studies on the cytochrome P-450 catalyzed oxidation of (S)-nicotine to the (S)-nicotine delta 1'(5')-iminium species” (J Med Chem, 1987).

Holding throughout (format): functional
What all share (conditions): Microsome

The species named for test [1] is Homo sapiens. In words: Percent Deuterium retention was measured for the corresponding alpha-cyano amine in the human liver microsomes and value from experiment I are reported. A digest of the protocol:
(§1)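 Human liver microsomes from three separate sources (homogenized in 4 mL KCl/g liver), 3 mg protein/mL. E or Z (S)-nicotine-5'-d1 (0.5 mM) was incubated 30 min at 37 °C in 0.2 M K phosphate pH 7.4 with 1.5 mM MgCl2, 1.0 mM NaCN and 1 mg/mL NADPH. The 5'-cyano adducts were ether-extracted and measured by GC-EIMS SIM (m/z 109-111) with isotope and contaminant corrections.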
On the technique in general: Microsomes from liver hold many membrane-bound enzymes, among them those of drug oxidation.

The species named for test [2] is Homo sapiens. In words: Percent Deuterium retention was measured for the corresponding alpha-cyano amine in the human liver microsomes and value from experiment II are reported. The procedure, abridged: as §1
Test [3] is filed under the species Homo sapiens. Briefly: Percent Deuterium retention was measured for the corresponding alpha-cyano amine in the human liver microsomes and value from experiment III are reported. The procedure, abridged:
as §1

Test [4] is filed under the species Oryctolagus cuniculus. Briefly: Percent Deuterium retention was measured for the corresponding alpha-cyano amine in the Dutch rabbit liver microsomes and value from experiment I are reported. The procedure, abridged: (§2)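 Liver microsomes from male Dutch rabbits (homogenized in 2 mL KCl/g liver), 3 mg protein/mL. The E or Z (S)-nicotine-5'-d1 (0.5 mM) was incubated in 0.2 M K phosphate pH 7.4 with 1.5 mM MgCl2, 1.0 mM NaCN and 1 mg/mL NADPH for 30 min at 37 °C.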

The species named for test [5] is Oryctolagus cuniculus. Briefly: Percent Deuterium retention was measured for the corresponding alpha-cyano amine in the Dutch rabbit liver microsomes and value from experiment II are reported. The procedure, abridged:
as §2

Test [6] is filed under the species Oryctolagus cuniculus. Briefly: Percent Deuterium retention was measured for the corresponding alpha-cyano amine in the Dutch rabbit liver microsomes and value from experiment IV are reported. The procedure, abridged: as §2
For test [7], the species on record is Oryctolagus cuniculus. In words: Percent Deuterium retention was measured for the corresponding alpha-cyano amine in the Dutch rabbit liver microsomes and value from experiment V are reported. The procedure, abridged: as §2
The species entered for test [8] is Oryctolagus cuniculus. Briefly: Percent Deuterium retention was measured for the corresponding alpha-cyano amine in the Dutch rabbit liver microsomes and value from experiment VI are reported. A digest of the protocol:
as §2

The species named for test [9] is Oryctolagus cuniculus. Briefly: Percent Deuterium retention was measured for the corresponding alpha-cyano amine in the Dutch rabbit liver microsomes and value from experiment III are reported. The procedure, abridged:
as §2

For test [10], the species on record is Homo sapiens. In words: Percent Deuterium retention was measured for the corresponding alpha-cyano amine in the human liver microsomes and value from experiment III are reported. A digest of the protocol: as §1
The species entered for test [11] is Oryctolagus cuniculus. Briefly: Percent Deuterium retention was measured for the corresponding alpha-cyano amine in the Dutch rabbit liver microsomes and value from experimentI V are reported. The procedure, abridged:
as §2

In the case of `CN1[C@@H](C#N)CC[C@H]1c1cccnc1`, the Deuterium retention in the test listed under Homo sapiens [1] was 92%; in the test listed under Homo sapiens [2] it was 84%; in the test listed under Homo sapiens [3] it was 91%; in the test listed under Oryctolagus cuniculus [4] it was 87%; in the test listed under Oryctolagus cuniculus [5], 81%; in the test listed under Oryctolagus cuniculus [6], 79%. For the same molecule, the Deuterium retention in the test listed under Oryctolagus cuniculus [7] came out at 77%; in the test listed under Oryctolagus cuniculus [8], 88%; in the test listed under Oryctolagus cuniculus [9] it was 89%.

For `CN1[C@H](C#N)CC[C@H]1c1cccnc1`, the Deuterium retention in the test listed under Homo sapiens [1] worked out at 3%; in the test filed under Homo sapiens [2] it was 24%; in the test filed under Homo sapiens [10], 3%; in the test filed under Oryctolagus cuniculus [4], 34%; in the test listed under Oryctolagus cuniculus [5], 22%; in the test listed under Oryctolagus cuniculus [7], 27%. In addition, the results for the Deuterium retention in the test filed under Oryctolagus cuniculus [8], in the test listed under Oryctolagus cuniculus [11] and in the test listed under Oryctolagus cuniculus [9] were 16%, 28% and 30%, respectively.
